# Measurements gathered from unrelated publications.
# Protocols differ between the studies behind these lines.
# Target: SRSF protein kinase 2 (SRPK2, Homo sapiens, UniProt P78362)
Compound,effect on,mode,technique,concentration,endpoint,result
Cn1c2c(c3ccc(Cl)c(Cl)c31)C(C#N)C1(CCOCC1)NC2=O (stereo not shown),thermal stability,,DSF,10 µM,ΔTm,0.2 °C
COc1cc(-c2cc(-c3ccc(N4CCNCC4)cc3)cnc2C)cc(OC)c1OC,enzyme activity,inhibitor,,0.1 µM,inhibition,2%
Cc1cc(NC(=O)c2cccc3cc(-c4cccc5[nH]nc(N)c45)ccc23)ccc1F,enzyme activity,inhibitor,,0.1 µM,activity vs control,103%
CCC(=N\O)/C(C)=C/c1ccc(F)cc1,cell-free assay,,competition with immobilised ligand,1 µM,remaining binding,75%
N#CC1c2c([nH]c3c(Cl)c(Cl)ccc23)C(=O)NC12CCCCC2 (racemic),thermal stability,,DSF,10 µM,ΔTm,0.7 °C
CC(C)(C)c1nc2c(s1)c1nc(N)ncc1c1ccc(NS(=O)(=O)c3c(F)cccc3F)c(F)c12,enzyme activity,inhibitor,radiometric,1 µM,remaining activity,108%
CCN(CC)CCNC(=O)c1c(C)[nH]c(/C=C2\C(=O)Nc3ccc(F)cc32)c1C,enzyme activity,inhibitor,,10 µM,inhibition,37%
CC(C)(O)[C@H]1CC[C@H](Nc2ccc3ncc(-c4cccc(C(F)(F)F)c4)n3n2)CC1,enzyme activity,inhibitor,,1 µM,remaining activity,94.5%
Cn1c2c(Cl)c(Cl)ccc2c2cc[nH]c(=O)c21,thermal stability,,DSF,10 µM,ΔTm,-0.2 °C
CNC(=O)c1cc(Oc2ccc(NC(=O)Nc3ccc(Cl)c(C(F)(F)F)c3)cc2)ccn1,enzyme activity,inhibitor,,10 µM,inhibition,12%
CN([C@@H]1CCc2c(CC(=O)O)c3ccccc3n2C1)S(=O)(=O)c1ccc(F)cc1,cell-free assay,,competition with immobilised ligand,1 µM,remaining binding,100%
CCCS(=O)(=O)Nc1ccc(F)c(C(=O)c2c[nH]c3ncc(-c4ccc(Cl)cc4)cc23)c1F,enzyme activity,inhibitor,,1 µM,inhibition,< 10%
COc1cc2ncnc(Nc3ccc(Oc4ccccc4)c(C)c3C)c2cc1OC,enzyme activity,inhibitor,,1 µM,inhibition,-3%
CCC1(CC)NC(=O)c2c(c3ccc(Cl)c(Cl)c3n2C)C1C#N (stereo not shown),thermal stability,,DSF,10 µM,ΔTm,0.1 °C
CCCOc1ccc(OC)c(F)c1C(=O)c1ccc(C(=O)N[C@@H]2CNC[C@H]2NC(=O)c2ccc3[nH]ncc3c2)cc1,enzyme activity,inhibitor,,10 µM,remaining activity,93%
CCOCCn1cc(C(=O)Nc2ccc(-n3nc(-c4cccnc4)cc3C(F)(F)F)cn2)ccc1=O,cell-free assay,,competition with immobilised ligand,1 µM,remaining binding,100%
Nc1ncnc2occ(-c3ccc(NC(=O)Nc4cc(C(F)(F)F)ccc4F)cc3)c12,cell-free assay,inhibitor,,20 µM,remaining signal,100%
Cn1c2c(Cl)c(Cl)ccc2c2cc(N)[nH]c(=O)c21,thermal stability,,DSF,10 µM,ΔTm,0.1 °C
CNCc1ccccc1-c1csc([C@@H](C)Nc2nc(C)nc3cc(OC)c(OC)cc23)c1,cell-free assay,,competition with immobilised ligand,1 µM,remaining binding,61%
Cc1ccc(Nc2nccc(N(C)c3ccc4c(C)n(C)nc4c3)n2)cc1S(N)(=O)=O,enzyme activity,inhibitor,,10 µM,inhibition,4%
Cc1sc(C(=O)NC2COC2)cc1-n1cc(NC(=O)Nc2c(F)cccc2Cl)cn1,enzyme activity,inhibitor,,10 µM,remaining activity,114%
CCN(CC)c1ccc(C2=NNC(=O)CC2C)cc1[N+](=O)[O-] (stereo not shown),enzyme activity,inhibitor,,10 µM,remaining activity,100%
CNC(=O)Nc1ccc2c(c1)[C@@]1(CC2)OC(=O)N(CC(=O)N(Cc2ccc(F)cc2)[C@@H](C)C(F)(F)F)C1=O,cell-free assay,,competition with immobilised ligand,1 µM,remaining binding,100%
CN1CC(Oc2cnc(C#N)cc2-c2ccn3nc(NC(=O)C4CC4)cc3c2)C1,enzyme activity,inhibitor,,1 µM,inhibition,6%
O=C(O)c1cc(-c2ccc(C3CCNCC3)cc2)c2ccc(-c3ccc(C(F)(F)F)cc3)cc2c1,cell-free assay,,competition with immobilised ligand,1 µM,remaining binding,100%
O=C1Nc2ccc(Cl)cc2C1=Cc1cc(Cl)c(O)c(Cl)c1,cell-free assay,,,0.5 µM,remaining signal,95.2%
Cn1c2c(c3ccc(Cl)c(Cl)c31)C(C#N)C1(CCCC1)NC2=O (stereo not shown),thermal stability,,DSF,10 µM,ΔTm,0 °C
Cc1cc(-n2nc(Cc3cc(F)cc(C(F)(F)F)c3)nc2C)ccc1C(N)=O,cell-free assay,,competition with immobilised ligand,1 µM,remaining binding,100%
N#CCCc1ccc2c(c1)-c1[nH]c3ccc([N+](=O)[O-])cc3c1CC(=O)N2,cell-free assay,,,0.5 µM,remaining signal,109%
N#CC1(c2ccccn2)CCN(Cc2cc(C(=O)N3CCCC3)c(=O)n3ccccc23)CC1,cell-free assay,,competition with immobilised ligand,1 µM,remaining binding,84%
O=C1NC(=O)c2cc(Nc3ccc(F)cc3)c(Nc3ccc(F)cc3)cc21,cell-free assay,,,0.5 µM,remaining signal,92.3%
